Measured values published in ChEMBL document CHEMBL1287773, “4-aryl piperazine and piperidine amides as novel mGluR5 positive allosteric modulators” (Bioorg Med Chem Lett, 2010).

How the values were obtained:
[1] = Intrinsic clearance in human liver microsome assessed as per mg of protein; type: ADME; conditions: liver microsomes
[2] = target: Metabotropic glutamate receptor 5 (Homo sapiens, UniProt P41594); assay: Positive allosteric modulation of human mGluR5 expressed in HEK293 cells assessed as Ca2+ influx by FLIPR assay; type: functional, cell-based
In short: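 HEK293 cells stably expressing human mGluR5 d isoform, plated the day before at 25,000 cells/well in DMEM with 10% dialyzed FBS. Loaded 1 h at 37 °C with 4.3 uM Fluo-4 AM in HBSS/20 mM HEPES/1 mM probenecid, pH 7.4, then washed. Eleven-concentration series added, agonist read 1 min; after 15 min, EC20 L-glutamate (final 200-300 nM) added, Ca2+ read 1 min.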

[3] = Oral bioavailability in rat; type: ADME, organism-based; conditions: in vivo
[4] = Half life in rat; type: ADME, organism-based; conditions: in vivo
[5] = Half life in dog; type: ADME, organism-based, Canis lupus familiaris; conditions: in vivo
[6] = Oral bioavailability in dog; type: ADME, organism-based, Canis lupus familiaris; conditions: in vivo
[7] = Clearance in dog plasma; type: ADME, organism-based, Canis lupus familiaris
[8] = Clearance in rat plasma; type: ADME, organism-based
[9] = Volume of distribution in dog; type: ADME, organism-based, Canis lupus familiaris; conditions: in vivo
[10] = Ratio of drug level in brain to plasma in rat; type: ADME, organism-based; conditions: brain and plasma, read-out: BPR
[11] = Volume of distribution in rat; type: ADME, organism-based; conditions: in vivo
[12] = target: Metabotropic glutamate receptor 5 (Rattus norvegicus) (UniProt P31424); assay: Displacement of [3H]-MPEP from rat mGluR5
Metabotropic glutamate receptor 5 (Rattus norvegicus), sequence (P31424 whole entry, looked up): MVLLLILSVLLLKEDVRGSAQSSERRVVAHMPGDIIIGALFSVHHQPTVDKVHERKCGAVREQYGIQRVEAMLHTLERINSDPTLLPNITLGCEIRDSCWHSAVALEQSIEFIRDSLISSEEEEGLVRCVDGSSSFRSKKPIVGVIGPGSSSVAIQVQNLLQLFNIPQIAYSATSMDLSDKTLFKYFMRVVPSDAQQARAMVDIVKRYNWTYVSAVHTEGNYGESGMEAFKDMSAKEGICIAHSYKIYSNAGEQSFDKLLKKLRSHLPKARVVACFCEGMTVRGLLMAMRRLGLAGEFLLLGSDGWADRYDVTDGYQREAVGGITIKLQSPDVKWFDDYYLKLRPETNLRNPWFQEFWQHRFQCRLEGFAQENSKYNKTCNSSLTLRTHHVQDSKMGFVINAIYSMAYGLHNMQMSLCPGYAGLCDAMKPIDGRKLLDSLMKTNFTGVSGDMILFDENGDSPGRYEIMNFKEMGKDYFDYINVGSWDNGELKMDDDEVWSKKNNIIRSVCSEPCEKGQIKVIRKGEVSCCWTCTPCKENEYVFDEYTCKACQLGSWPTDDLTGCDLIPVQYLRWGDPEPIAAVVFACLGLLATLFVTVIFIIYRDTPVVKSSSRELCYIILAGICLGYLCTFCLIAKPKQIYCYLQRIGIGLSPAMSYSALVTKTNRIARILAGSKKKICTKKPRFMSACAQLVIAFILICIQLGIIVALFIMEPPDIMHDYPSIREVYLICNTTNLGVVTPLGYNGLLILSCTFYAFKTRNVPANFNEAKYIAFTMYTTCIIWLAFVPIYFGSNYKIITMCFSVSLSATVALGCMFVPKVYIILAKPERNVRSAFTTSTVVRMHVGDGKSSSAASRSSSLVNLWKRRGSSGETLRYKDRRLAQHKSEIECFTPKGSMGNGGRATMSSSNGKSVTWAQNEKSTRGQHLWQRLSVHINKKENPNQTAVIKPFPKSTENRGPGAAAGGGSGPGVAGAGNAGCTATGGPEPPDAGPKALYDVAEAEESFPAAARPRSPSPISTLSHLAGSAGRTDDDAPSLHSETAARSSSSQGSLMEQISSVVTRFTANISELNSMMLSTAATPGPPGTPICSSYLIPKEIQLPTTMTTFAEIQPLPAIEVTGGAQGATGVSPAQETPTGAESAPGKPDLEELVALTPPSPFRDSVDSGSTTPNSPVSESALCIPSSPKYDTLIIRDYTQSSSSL

Metabotropic glutamate receptor 5, sequence (P41594 whole entry, canonical isoform): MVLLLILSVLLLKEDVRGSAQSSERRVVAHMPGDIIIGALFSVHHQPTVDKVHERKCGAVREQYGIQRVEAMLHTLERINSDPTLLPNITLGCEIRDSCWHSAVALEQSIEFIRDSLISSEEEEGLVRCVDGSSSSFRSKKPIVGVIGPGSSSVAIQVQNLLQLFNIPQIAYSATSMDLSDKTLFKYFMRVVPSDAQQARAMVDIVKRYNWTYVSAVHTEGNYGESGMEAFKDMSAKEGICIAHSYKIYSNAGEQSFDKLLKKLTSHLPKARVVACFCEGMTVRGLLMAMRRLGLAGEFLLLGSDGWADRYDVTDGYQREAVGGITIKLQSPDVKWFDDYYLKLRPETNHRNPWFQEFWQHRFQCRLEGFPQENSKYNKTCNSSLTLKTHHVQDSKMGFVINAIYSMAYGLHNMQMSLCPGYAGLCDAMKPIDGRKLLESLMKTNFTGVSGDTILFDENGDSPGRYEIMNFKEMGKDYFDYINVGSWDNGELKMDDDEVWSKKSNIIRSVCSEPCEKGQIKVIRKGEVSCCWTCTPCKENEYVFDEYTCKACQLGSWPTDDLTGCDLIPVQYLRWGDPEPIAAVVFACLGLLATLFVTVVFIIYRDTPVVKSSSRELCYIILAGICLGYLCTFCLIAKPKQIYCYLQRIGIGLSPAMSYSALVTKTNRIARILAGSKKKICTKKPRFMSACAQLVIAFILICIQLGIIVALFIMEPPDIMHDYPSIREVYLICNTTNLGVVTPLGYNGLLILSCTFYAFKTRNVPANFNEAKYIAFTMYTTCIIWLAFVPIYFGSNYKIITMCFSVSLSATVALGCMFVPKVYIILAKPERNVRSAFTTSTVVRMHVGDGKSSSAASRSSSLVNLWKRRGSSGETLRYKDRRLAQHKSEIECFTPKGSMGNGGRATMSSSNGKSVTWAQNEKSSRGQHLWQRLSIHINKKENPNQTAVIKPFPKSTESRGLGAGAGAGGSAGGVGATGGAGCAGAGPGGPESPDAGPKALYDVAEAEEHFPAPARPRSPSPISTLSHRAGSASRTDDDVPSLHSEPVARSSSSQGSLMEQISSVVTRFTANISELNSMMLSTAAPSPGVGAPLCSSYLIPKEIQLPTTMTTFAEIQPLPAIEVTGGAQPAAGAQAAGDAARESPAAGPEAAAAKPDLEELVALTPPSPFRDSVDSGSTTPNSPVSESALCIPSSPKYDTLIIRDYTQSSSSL

Row | Structure (SMILES) | microsomal CLint [1] [µL/min/mg] | EC50 [2] [nM] | further results
1 | O=C(COCc1ccncc1)N1CCN(c2ccc(Cl)cc2)CC1 | 17 | 1300 | –
2 | O=C(COCc1ccncc1)N1CCN(c2ccc(F)cc2Cl)CC1 | 29 | 550 | bioavailability [3]: 41%; half-life [4]: 438 min; half-life [5]: 174 min; bioavailability [6]: 37%; clearance [7]: 38.5 mL/min/kg; clearance [8]: 55 mL/min/kg; Vd [9]: 3.2 L/kg; Kp [10]: 4.6; Vd [11]: 4.8 L/kg; Ki [12]: 2370 nM
3 | O=C(COCc1ccncc1)N1CCN(c2ccc(Cl)cc2F)CC1 | 38 | 600 | –
4 | Cc1cc(Cl)ccc1N1CCN(C(=O)COCc2ccncc2)CC1 | 68 | 240 | –
5 | O=C(COCc1ccncc1)N1CCN(c2ccc(Cl)cc2Cl)CC1 | 76 | 180 | –
6 | O=C(COCc1ccncc1)N1CCN(c2ccc(F)cc2F)CC1 | 22 | 4600 | –
7 | O=C(COCc1ccncc1)N1CCN(c2cc(Cl)ccn2)CC1 | 4 | 4200 | –
8 | O=C(COCc1ccncc1)N1CCC(c2ccc(Cl)cc2)CC1 | 41 | 680 | –
9 | O=C(COCc1ccncc1)N1CCC(c2ccc(F)cc2Cl)CC1 | 56 | 370 | –
10 | O=C(COCc1ccncc1)N1CCC(c2ccc(Cl)cc2Cl)CC1 | 96 | 390 | –
11 | O=C(COCc1ccncc1)N1CCC(F)(c2ccc(Cl)cc2)CC1 | 45 | 800 | –
12 | CC1(c2ccc(Cl)cc2)CCN(C(=O)COCc2ccncc2)CC1 | – | 2100 | –
13 | O=C(COCc1ccncc1)N1CCC(F)(c2ccc(F)cc2Cl)CC1 | – | 6600 | –
14 | Fc1ccc(C2CCN(C(=S)COCc3ccncc3)CC2)c(Cl)c1 | – | > 10600 | –
15 | Clc1ccc(N2CCN(CCOCc3ccccc3)CC2)c(Cl)c1 | – | > 25000 | –
16 | O=C(CCCc1ccncc1)N1CCN(c2ccc(Cl)cc2Cl)CC1 | – | 5300 | –
17 | O=C(CNCc1ccncc1)N1CCN(c2ccc(Cl)cc2Cl)CC1 | – | 8500 | –
18 | CN(CC(=O)N1CCN(c2ccc(Cl)cc2Cl)CC1)Cc1ccncc1 | – | > 25000 | –
19 | O=C(CSCc1ccccc1)N1CCN(c2ccc(Cl)cc2Cl)CC1 | – | 7100 | –
20 | O=C(CSc1ccccc1)N1CCN(c2ccc(Cl)cc2Cl)CC1 | – | > 25000 | –
21 | C[C@@H](OCc1ccncc1)C(=O)N1CCC(c2ccc(Cl)cc2F)CC1 | – | > 25000 | –

Row | Structure (SMILES) | microsomal CLint [1] [µL/min/mg] | EC50 [2] [nM] | further results
22 | O=C(COCc1ccccn1)N1CCN(c2ccc(Cl)cc2Cl)CC1 | 94 | 310 | –
23 | O=C(COCc1cccnc1)N1CCN(c2ccc(Cl)cc2Cl)CC1 | 210 | 1090 | –
24 | O=C(COCc1cnccn1)N1CCN(c2ccc(Cl)cc2Cl)CC1 | 4 | 5200 | –
25 | O=C(COCc1ccncn1)N1CCN(c2ccc(Cl)cc2Cl)CC1 | 17 | 2800 | –
26 | O=C(COCc1ncccn1)N1CCN(c2ccc(Cl)cc2Cl)CC1 | 16 | 18000 | –
27 | O=C(COCc1cscn1)N1CCN(c2ccc(Cl)cc2Cl)CC1 | 62 | 290 | –
28 | O=C(COCc1cncs1)N1CCN(c2ccc(Cl)cc2Cl)CC1 | 73 | 1280 | –
29 | O=C(COCc1ccccc1)N1CCN(c2ccccc2)CC1 | – | 7100 | –
30 | O=C(COCc1nccs1)N1CCN(c2ccc(Cl)cc2Cl)CC1 | 80 | > 10300 | –
31 | O=C(COCc1cccs1)N1CCN(c2ccc(Cl)cc2Cl)CC1 | 360 | 310 | –
32 | N#Cc1ccc(COCC(=O)N2CCN(c3ccc(Cl)cc3Cl)CC2)s1 | 110 | 210 | –
33 | O=C(COCc1ccccc1)N1CCN(c2ccccc2Cl)CC1 | 540 | 1100 | –
34 | O=C(COCc1ccccc1)N1CCN(c2cccc(Cl)c2)CC1 | 310 | 6700 | –
35 | O=C(COCc1ccccc1)N1CCN(c2ccc(Cl)cc2)CC1 | 290 | 350 | –
36 | O=C(COCc1ccccc1)N1CCN(c2ccc(F)cc2)CC1 | 110 | 1100 | –
37 | O=C(COCc1ccccc1)N1CCN(c2ccc(Cl)cc2Cl)CC1 | 450 | 1400 | –
38 | O=C(COCc1ccccc1)N1CCN(c2ccc(F)cc2F)CC1 | 580 | 300 | –
39 | O=C(COCc1ccccc1)N1CCN(c2ccc(F)cc2Cl)CC1 | 530 | 270 | –
40 | O=C(COCc1ccccc1)N1CCN(c2cc(Cl)ccn2)CC1 | 130 | 570 | –
41 | O=C(COCc1ccccc1)N1CCN(c2ccncc2)CC1 | – | > 25000 | –
